Series [1] in a line: Half-life in culture medium. It is filed as ADME.
The subject of series [2] is MT4. As to the kind of experiment: (§1) Compound was tested for antiviral activity against the MT-4 cell lines infected with HIV-1. In kind it is functional, cell-based. The conditions noted are these: Homo sapiens. Put shortly:
(§2)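 MT-4 cells infected with 50 TCID50 HIV-1 IIIB for 30 min, washed twice, then cultured 5 days with graded compound concentrations. Protection from virus-induced cytopathogenicity read by MTT reduction to formazan. EC50 taken from median effect plot of dose-effect data.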

For series [3], the system named is Vero. The series is described as follows: Compound was tested for antiviral activity against the Vero cells infected with HSV-2. The settings on record: Chlorocebus sabaeus. It is filed as functional, cell-based. The essentials:
(§3)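 Confluent cells in MEM with 5% FBS infected with 100 CCID50 virus (HSV-1 strain F or HSV-2 strain G) for 1 h at 37 °C, then exposed to compound from 1 mM to 1 uM. Cytopathic effect scored daily. EC50 is the concentration that reduces CPE by 50% once CPE is complete in untreated infected controls.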

Series [4] concerns CEM-SS. As to the kind of experiment: (§4) Compound was tested for antiviral activity against the CEM-SS cell lines infected with HIV-1. In kind it is functional. The settings on record: Homo sapiens.
For series [5], the system named is MT4. The description is as §1. It is filed as functional. The settings on record: Homo sapiens. Put shortly: as §2
A short description of series [6]: Percent decomposition in water at specified pH 7.2. The conditions noted are these: buffer.
The subject of series [7] is CEM-SS. Described as §4. It is filed as functional, cell-based. The settings on record: Homo sapiens. The essentials: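 CEM-SS cells infected with 100 TCID50 HIV-LAI for 30 min, unbound virus removed by two washes, then cultured 5 days with graded compound concentrations. Virus production quantified as reverse transcriptase activity in culture supernatant. EC50 derived from median effect plot of dose-effect data.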

In series [8] the test system is MRC5. The series is described as follows: Compound was tested for antiviral activity against the MRC-5 cells infected with HSV-2. In kind it is functional, cell-based. The settings on record: Homo sapiens. The essentials: as §3
Series [9] is described as follows: Partition coefficient (logP). The settings on record: octanol/water. In kind it is physicochemical. Put shortly:
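Octanol/water partition coefficient (logP) determined by HPLC using a microscale method adapted from earlier work on nucleoside analogues.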

Series [10] concerns Vero. As to the kind of experiment: (§5) Compound was tested for antiviral activity against the Vero cells infected with HSV-1. It is filed as functional, cell-based. The settings on record: Chlorocebus sabaeus. The essentials:
as §3

Series [11] relates to MRC5. The series is described as follows: (§6) Compound was tested for antiviral activity against the MRC-5 cells infected with HSV-1. It is filed as functional. The conditions noted are these: Homo sapiens. Put shortly:
as §3

Series [12] has as its system MRC5. Described as §6. In kind it is functional, cell-based. The settings on record: Homo sapiens. The essentials:
as §3

Series [13] concerns Vero. The series is described as §5. The settings on record: Chlorocebus sabaeus. In kind it is functional.
Series [14] can be described thus: Half-life in RPMI1640 medium. It is filed as ADME.

Turning to `CC(C)(C)C(=O)SCCOP(=O)(O)COCCn1cnc2c(N)ncnc21`, in series [1], the half-life is 230 h.
The same measure, in the same setting: under `CC(=O)SCCOP(=O)(O)COCCn1cnc2c(N)ncnc21` stands 19.2 h; under `CC(C)C(=O)SCCOP(=O)(O)COCCn1cnc2c(N)ncnc21`, 28.8 h.
Turning to `CC(C)C(=O)SCCOP(=O)(COCCn1cnc2c(N)ncnc21)OCCSC(=O)C(C)C`, the EC50 in the series on MT4 [2] is 0.51 µM; in the series on Vero [3] it was 1.14 µM; with CEM-SS [7] it was 0.09 µM; in the series on MRC5 [8], 1.2 µM; in the series with Vero [10], 1.35 µM; in the series with MRC5 [12] it was 1.69 µM. In series [1], the half-life was 8.3 h. Also, the CC50 with CEM-SS [4] is 13 µM; in the series with MT4 [5], 3.8 µM; with MRC5 [11], 30.2 µM; in the series on Vero [13], 23 µM. The percent decomposition in series [6] was determined as 1.6%. In addition, the logP in series [9] (read-out: logP) was 2.31.
In the case of `CC(=O)SCCOP(=O)(COCCn1cnc2c(N)ncnc21)OCCSC(C)=O`, the EC50 with MT4 [2] was found to be 1.1 µM; in the series with Vero [3] it was 10.2 µM; in the series with CEM-SS [7], 0.1 µM; with MRC5 [8], 8.9 µM; in the series on Vero [10], 14.2 µM; with MRC5 [12] it was 12.6 µM. Besides, the half-life in series [1] was 3.7 h; in [14], greater than 24 h. Besides, the CC50 with CEM-SS [4] worked out at 23 µM; with MT4 [5], 7.6 µM; in the series with MRC5 [11], 148 µM; in the series on Vero [13], 126 µM. This compound showed a percent decomposition in series [6] of 4%. Further, in series [9] (read-out: logP), the logP was determined as 0.32.
Take `CC(C)(C)C(=O)SCCOP(=O)(COCCn1cnc2c(N)ncnc21)OCCSC(=O)C(C)(C)C`: the EC50 in the series with MT4 [2] was 0.65 µM; with Vero [3] it was 1.12 µM; in the series with CEM-SS [7], 0.03 µM; in the series on MRC5 [8] it was 0.97 µM; in the series on Vero [10], 1.07 µM; in the series with MRC5 [12], 1.43 µM. Moreover, in series [1], the half-life amounted to 81.6 h. Also, the CC50 in the series with CEM-SS [4] was 5.8 µM; in the series on MT4 [5], 15 µM; in the series on MRC5 [11] it was 48.5 µM; in the series on Vero [13] it was 36.8 µM. The compound also showed a percent decomposition in [6] of 3%. The logP in series [9] (read-out: logP) was determined as 3.41.
With `Nc1ncnc2c1ncn2CCOCP(=O)(OCCSSCCO)OCCSSCCO`, the EC50 was determined as 6.9 µM with MT4 [2]; 27.4 µM in the series with Vero [3]; 2 µM with CEM-SS [7]; 26.5 µM with MRC5 [8]; 22.3 µM in the series on Vero [10]; 32.3 µM with MRC5 [12]. In addition, the half-life in [1] was 38.4 h; in series [14], greater than 24 h. In addition, the CC50 in the series on CEM-SS [4] is 67 µM; in the series on MT4 [5] it was 50 µM; with MRC5 [11], greater than 100 µM; in the series with Vero [13], greater than 100 µM. In series [6], this compound showed a percent decomposition of 13.9%. In addition, the logP in series [9] (read-out: logP) worked out at 0.21.
As for `Nc1ncnc2c1ncn2CCOCP(=O)(OCCSC(=O)c1ccccc1)OCCSC(=O)c1ccccc1`, the concentration giving a half-maximal response (EC50) with MT4 [2] worked out at 0.41 µM; with Vero [3], 2.89 µM; in the series on CEM-SS [7] it was 0.05 µM; in the series with MRC5 [8], 4.75 µM; in the series with Vero [10], 2.56 µM; in the series with MRC5 [12], 3.48 µM. The same compound had a half-life in series [1] of 25.7 h. For the same compound, the CC50 amounted to 3.9 µM in the series on CEM-SS [4], 2.4 µM in the series with MT4 [5], 18.7 µM in the series on MRC5 [11] and 12.7 µM with Vero [13]. Further, the percent decomposition in series [6] stood at 1.7%. Moreover, in series [9] (read-out: logP), the logP was determined as 3.93.
In turn, `Nc1ncnc2c1ncn2CCOCP(=O)(O)OCCSC(=O)c1ccccc1` showed a half-life in series [1] of 64.8 h.
Regarding `CC(C)(C)C(=O)OCOP(=O)(COCCn1cnc2c(N)ncnc21)OCOC(=O)C(C)(C)C` [ADEFOVIR DIPIVOXIL], the EC50 with MT4 [2] was determined as 0.08 µM; with Vero [3] it was 1.15 µM; in the series with CEM-SS [7], 0.04 µM; in the series with MRC5 [8], 0.91 µM; with Vero [10] it was 0.87 µM; with MRC5 [12] it was 1.23 µM. In addition, the half-life in [1] and in [14] was 5 h in each case. Also, the CC50 was determined as 4.4 µM with CEM-SS [4], 0.74 µM with MT4 [5], 15.7 µM in the series on MRC5 [11] and 22.6 µM in the series with Vero [13]. The same compound showed a percent decomposition in series [6] of 32.7%. In series [9] (read-out: logP), the logP stood at 2.48.
For `Nc1ncnc2c1ncn2CCOCP(=O)(O)O` [ADEFOVIR], the EC50 is greater than 10 µM with MT4 [2]; 32.7 µM in the series with Vero [3]; 0.42 µM in the series with CEM-SS [7]; 33.5 µM in the series on MRC5 [8]; 38.5 µM in the series on Vero [10]; 29.7 µM in the series with MRC5 [12]. Also, the CC50 is greater than 10 µM with CEM-SS [4], greater than 10 µM with MT4 [5], greater than 100 µM in the series on MRC5 [11] and greater than 100 µM in the series with Vero [13]. The compound also returned a logP in series [9] of -4.11.

As usually defined, the half-life is the time in which the quantity being followed falls by half. Read a high half-life as slow loss. As usually defined, the EC50 is the concentration at which the effect is half-maximal. Read a high EC50 as a need for much substance. The term CC50 denotes the concentration at which the toxic effect on the cells reaches its halfway point. Usually logP stands for a log measure of how a compound divides between an organic and an aqueous phase.

(Values after ChEMBL document CHEMBL1129055, “Synthesis, in vitro antiviral evaluation, and stability studies of bis(S-acyl-2-thioethyl) ester derivatives of 9-[2-(phosphonomethoxy)ethyl]adenine (PMEA) as potential PMEA prodrugs with improved oral bioavailability” (J Med Chem, 1996).)
